What was measured:
[1] = MTT-based cell viability assay; settings: human, HeLa cells
Outline: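 HeLa cells harvested in log phase, seeded at 1×10^3 per well in DMEM with 10% FBS, kept at 37 °C with 5% CO2. Test compound added 24 h after seeding from 10× stocks in DMEM; controls were DMEM alone and medium with DMSO (final 1%). At 72 h, MTT (2 mg mL−1 in PBS) added for 4 h; formazan dissolved in DMSO, A550 read. Value is the concentration reducing absorbance to 50% of control.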

[2] = test system: HIV-1 in permissive cells (MT-4); settings: which do not express A3G; cited from earlier work

Structure (SMILES)	CC50 at 72 h [1] [µM]	inhibition of HIV-1 replication in permissive cells [2]
COc1ccccc1S(=O)(=O)Nc1ccccc1Sc1ccc(N)cc1 [6e, N-(2-(4-aminophenylthio)phenyl)-2-methoxybenzenesulfonamide]	65	–
COc1ccccc1S(=O)(=O)Nc1ccccc1Sc1ccc([N+](=O)[O-])cc1 [5e, 2-Methoxy-N-(2-(4-nitrophenylthio)phenyl)benzenesulfonamide]	> 100	–
COC(=O)c1ccc(COc2ccccc2NC(=O)c2ccccc2OC)cc1 [45k, Methyl 4-((2-(2-methoxybenzamido)phenoxy)methyl)benzoate]	> 100	–
O=C(Nc1ccccc1CO)c1ccccc1Oc1ccc([N+](=O)[O-])cc1 [18e, N-(2-(hydroxymethyl)phenyl)-2-(4-nitrophenoxy)benzamide]	25	–
COc1ccc(Oc2ccccc2NC(=O)c2ccccc2OC)cc1 [31k, 2-Methoxy-N-(2-(4-methoxyphenoxy)phenyl)benzamide]	> 100	–
COc1ccccc1NC(=O)c1ccccc1Sc1ccc([N+](=O)[O-])cc1Cl [16a, 2-(2-Chloro-4-nitrophenylthio)-N-(2-methoxyphenyl)benzamide]	50	–
COc1ccccc1C(=O)Nc1ccccc1Sc1ccc([N+](=O)[O-])cc1 [5c, N-(2-(4-Nitrophenylthio)phenyl)-2-methoxybenzamide]	> 100	–
O=C(Nc1ccccc1CO)c1ccccc1Sc1ccc([N+](=O)[O-])cc1 [15e, N-(2-(Hydroxymethyl)phenyl)-2-((4-nitrophenyl)thio)benzamide]	> 100	–
COc1ccc(COc2ccccc2C(=O)Nc2ccccc2OC)cc1 [43j, 2-(4-methoxybenzyloxy)-N-(2-methoxyphenyl)benzamide]	> 100	–
COc1ccccc1NC(=O)c1ccccc1Sc1ccccc1 [4a, N-(2-Methoxyphenyl)-2-(phenylthio)benzamide]	> 100	–
COc1ccccc1NC(=O)c1ccccc1Sc1ccc([N+](=O)[O-])cc1 [5a (RN18), N-(2-Methoxyphenyl)-2-((4-nitrophenyl)thio)benzamide]	> 100	not in permissive cells
CC(C)(C)OC(=O)N1CCN(C(=O)c2ccccc2Sc2ccc([N+](=O)[O-])cc2)CC1 [15h, tert-Butyl 4-(2-((4-nitrophenyl)thio)benzoyl)piperazine-1-carboxylate]	70	–
COc1ccccc1NC(=O)c1ccccc1Sc1ccc(N)cc1 [6a, 2-((4-Aminophenyl)thio)-N-(2-methoxyphenyl)benzamide]	> 100	–
COc1ccccc1NC(=O)c1ccccc1OCc1cccc([N+](=O)[O-])c1 [41j, N-(2-Methoxyphenyl)-2-((3-nitrobenzyl)oxy)benzamide]	> 100	–
O=C(Cc1ccccc1F)Nc1ccccc1Sc1ccc([N+](=O)[O-])cc1 [5g, 2-(2-Fluorophenyl)-N-(2-((4-nitrophenyl)thio)phenyl)acetamide]	> 100	–
COc1ccccc1NC(=O)c1ccccc1Oc1ccc([N+](=O)[O-])cc1 [18a, N-(2-Methoxyphenyl)-2-(4-nitrophenoxy)benzamide]	15	–
COc1ccccc1C(=O)Nc1ccccc1Oc1ccc(N(C)C)cc1 [30k, N-(2-(4-(Dimethylamino)phenoxy)phenyl)-2-methoxybenzamide]	> 100	–
COc1ccccc1NC(=O)c1ccccc1Oc1ccc2c(c1)OCO2 [23h, 2-(Benzo[d][1,3]dioxol-5-yloxy)-N-(2-methoxyphenyl)benzamide]	> 100	–
O=C(Nc1cccc(CO)c1)c1ccccc1Sc1ccc([N+](=O)[O-])cc1 [15f, N-(3-(Hydroxymethyl)phenyl)-2-((4-nitrophenyl)thio)benzamide]	> 100	–
COc1ccccc1C(=O)Nc1ccccc1Oc1ccc([N+](=O)[O-])cc1 [29k, 2-Methoxy-N-(2-(4-nitrophenoxy)phenyl)benzamide]	> 100	–
COc1ccccc1C(=O)Nc1ccccc1Oc1ccc(OC(C)=O)cc1 [32k, 4-(2-(2-Methoxybenzamido)phenoxy)phenyl acetate]	> 100	–
COc1ccccc1NS(=O)(=O)c1ccccc1Sc1ccc([N+](=O)[O-])cc1 [5d, N-(2-Methoxyphenyl)-2-((4-nitrophenyl)thio)benzenesulfonamide]	> 100	–
COc1ccccc1NC(=O)c1ccccc1OCc1ccc([N+](=O)[O-])cc1 [40j, N-(2-Methoxyphenyl)-2-((4-nitrobenzyl)oxy)benzamide]	> 100	–
COc1ccccc1C(=O)Nc1ccccc1Sc1ccc(N)cc1 [6c, N-(2-(4-Aminophenylthio)phenyl)-2-methoxybenzamide]	60	–
COc1ccccc1NS(=O)(=O)c1ccccc1Sc1ccc(N)cc1 [6d, 2-((4-Aminophenyl)thio)-N-(2-methoxyphenyl)benzenesulfonamide]	> 100	–
COC(=O)c1ccc(Oc2ccccc2NC(=O)c2ccccc2OC)cc1 [33k, Methyl 4-(2-(2-methoxybenzamido)phenoxy)benzoate]	> 100	–
COc1ccccc1NC(=O)c1ccccc1Oc1ccc(N)cc1 [19a, 2-(4-Aminophenoxy)-N-(2-methoxyphenyl)benzamide]	> 100	–
O=C(Nc1ccc2c(c1)OCO2)c1ccccc1Sc1ccc([N+](=O)[O-])cc1Cl [16d, N-(Benzo[d][1,3]dioxol-5-yl)-2-((2-chloro-4-nitrophenyl)thio)benzamide]	> 100	–
COc1ccccc1C(=O)Nc1ccccc1OCc1ccc([N+](=O)[O-])cc1 [40k, N-(2-(4-Nitrobenzyloxy)phenyl)-2-methoxybenzamide]	> 100	–
COc1ccccc1CC(=O)Nc1ccccc1Sc1ccc([N+](=O)[O-])cc1 [5f, 2-(2-Methoxyphenyl)-N-(2-((4-nitrophenyl)thio)phenyl)acetamide]	> 100	–

Reference: article PMC3517065 (ChemMedChem, 2012)
